Tests used:
[1] = Cytostatic activity against human Hs578 cells after 5 days by SRB assay; format: functional; details: Hs578, 120 h
Procedure, shortened: (§1)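 Cells seeded in RPMI (colon, breast, lung lines), MEM (Du145) or F12K (PC3) with 10% FBS, 37 °C overnight. Day-zero plates fixed with cold 10% TCA. Compounds added as 5-fold serial dilutions for 5 days. Fixed, stained with 0.057% SRB in 1% acetic acid, dye solubilized in 10 mM Tris pH 10.5, A500 read. Growth % corrected for day-0 OD; GIC₅₀ from sigmoidal fit.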

HL-60 = test: Cytotoxicity against human HL60 cells after 3 days by XTT assay; format: functional, cell-based; details: HL-60, 72 h
Procedure, shortened: (§2)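 Cell viability of CCRF-CEM, HL60 and HeLa cells measured by XTT assay after 72 h incubation with compounds. IC₅₀ taken as mean of 2–4 independent experiments.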

CCRF-CEM [2] = test: Cytotoxicity against human CCRF-CEM cells after 3 days by XTT assay; format: functional, cell-based; details: 72 h; procedure, shortened: as §2
[3] = Cytotoxicity against human HeLaS3 cells after 3 days by XTT assay; format: functional, cell-based; details: HeLa S3, 72 h
NCI-H23 = test: Cytotoxicity against human NCI-H23 cells after 5 days by SRB assay; format: functional; details: NCI-H23, 120 h; procedure, shortened: as §1
PC-3 = test: Cytotoxicity against human PC3 cells after 5 days by SRB assay; format: functional; details: PC-3, 120 h; procedure, shortened: as §1
HCT-15 = test: Cytotoxicity against human HCT15 cells after 5 days by SRB assay; format: functional; details: HCT-15, 120 h; procedure, shortened: as §1
CCRF-CEM [4] = test: Inhibition of RNA synthesis in human CCRF-CEM assessed as assessed as BrdU incorporation after 24 by flow cytometry; format: functional
BT-549 = test: Cytotoxicity against human BT549 cells after 5 days by SRB assay; format: functional; details: BT-549, 120 h; procedure, shortened: as §1
DU-145 [5] = test: Cellular uptake ion human DU145 cells measured per million cells after 6 hrs; format: functional
Procedure, shortened: (§3)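 Du145 cells incubated with 10 μM compound for 6 or 24 h, PBS-washed, trypsinized, pelleted, spun through Nyosil M25 oil. Extracts analysed by LC/MS/MS for parent nucleoside, monophosphate and triphosphate. Standards and QC samples prepared in untreated-cell extracts. Expressed as pmol per million cells.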

DU-145 [6] = test: Cellular uptake ion human DU145 cells assessed as monophosphate level measured per million cells after 6 hrs; format: functional; procedure, shortened: as §3
DU-145 [7] = test: Cellular uptake ion human DU145 cells measured per million cells after 24 hrs; format: functional; procedure, shortened: as §3
DU-145 [8] = test: Cellular uptake ion human DU145 cells assessed as monophosphate level measured per million cells after 24 hrs; format: functional; procedure, shortened: as §3
CCRF-CEM [9] = test: Cell cycle arrest in human CCRF-CEM assessed as accumulation at subG1 phase at 1 x GIC50 after 24 hrs by flow cytometry; format: functional
Procedure, shortened: (§4)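 Subconfluent CCRF-CEM (5 × 10⁵ cells/mL, RPMI 1640 + 10% FCS, 37 °C CO₂) exposed 24 h at 1× or 5× GIC₅₀, vehicle controls alongside. Cells fixed overnight in 70% ethanol at -20 °C, hypotonic citrate wash, RNase 50 μg/mL, propidium iodide stain, 488 nm flow cytometry. Sub-G1 = particles with PI content below G0/G1 cells. Reported as % of total cells.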

CCRF-CEM [10] = test: Cell cycle arrest in human CCRF-CEM assessed as accumulation at subG1 phase at 5 x GIC50 after 24 hrs by flow cytometry; format: functional; procedure, shortened: as §4
CCRF-CEM [11] = test: Cell cycle arrest in human CCRF-CEM assessed as accumulation at G1 phase at 1 x GIC50 after 24 hrs by flow cytometry; format: functional; procedure, shortened: as §4
CCRF-CEM [12] = test: Cell cycle arrest in human CCRF-CEM assessed as accumulation at G1 phase at 5 x GIC50 after 24 hrs by flow cytometry; format: functional; procedure, shortened: as §4
CCRF-CEM [13] = test: Cell cycle arrest in human CCRF-CEM assessed as accumulation at S phase at 1 x GIC50 after 24 hrs by flow cytometry; format: functional; procedure, shortened: as §4
CCRF-CEM [14] = test: Cell cycle arrest in human CCRF-CEM assessed as accumulation at S phase at 5 x GIC50 after 24 hrs by flow cytometry; format: functional; procedure, shortened: as §4
CCRF-CEM [15] = test: Cell cycle arrest in human CCRF-CEM assessed as accumulation at G2/M phase at 1 x GIC50 after 24 hrs by flow cytometry; format: functional; procedure, shortened: as §4
CCRF-CEM [16] = test: Cell cycle arrest in human CCRF-CEM assessed as accumulation at G2/M phase at 5 x GIC50 after 24 hrs by flow cytometry; format: functional; procedure, shortened: as §4
CCRF-CEM [17] = test: Antimitotic activity in human CCRF-CEM cells assessed as decrease in mitotic histone H3 at 1 x GIC50; format: functional; parameters: scale not given: the % may be the effect or the level left
Procedure, shortened: (§5)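 CCRF-CEM cells seeded subconfluent at 5 × 10⁵ cells/mL in RPMI 1640 with 10% FCS, 10 mM glutamine, penicillin/streptomycin, 37 °C humidified CO₂. Exposed 24 h at 1× or 5× GIC₅₀; vehicle controls harvested at 24 h. Ethanol-fixed cells labelled with anti-phospho-histone H3 Ser10 and mitotic cells counted by flow cytometry as % of total population.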

CCRF-CEM [18] = test: Antimitotic activity in human CCRF-CEM cells assessed as decrease in mitotic histone H3 at 5 x GIC50; format: functional; parameters: scale not given: the % may be the effect or the level left; procedure, shortened: as §5
CCRF-CEM [19] = test: Inhibition of RNA synthesis in human CCRF-CEM assessed as assessed as BrdU incorporation at 1 x GIC50 after 24 by flow cytometry; format: functional; parameters: scale not given: the % may be the effect or the level left
Procedure, shortened: (§6)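 CCRF-CEM culture as for cell cycle (24 h, 1× or 5× GIC₅₀). Cells pulsed 30 min with 1 mM bromouridine before harvest. Fixed in 1% paraformaldehyde/0.05% NP-40. Stained with anti-BrdU antibody cross-reacting with BrU, then FITC secondary, PI and RNase A. BrU+ cells quantified by 488 nm flow cytometry.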

CCRF-CEM [20] = test: Inhibition of RNA synthesis in human CCRF-CEM assessed as assessed as BrdU incorporation at 5 x GIC50 after 24 by flow cytometry; format: functional; parameters: scale not given: the % may be the effect or the level left; procedure, shortened: as §6
CCRF-CEM [21] = test: Inhibition of DNA synthesis in human CCRF-CEM assessed as assessed as BrdU incorporation at 1 x GIC50 after 24 by flow cytometry; format: functional; parameters: scale not given: the % may be the effect or the level left
Procedure, shortened: (§7)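 Culture as for cell cycle work (CCRF-CEM, 24 h, 1× or 5× GIC₅₀). Pulse with 10 μM BrdU for 30 min before harvest. Fixed in 70% ethanol, DNA denatured in 2 M HCl, neutralized with 0.1 M borax. Stained with anti-BrdU and FITC secondary, plus PI 0.1 mg/mL and RNase A. BrdU+ cells counted by flow cytometry.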

CCRF-CEM [22] = test: Inhibition of DNA synthesis in human CCRF-CEM assessed as assessed as BrdU incorporation at 5 x GIC50 after 24 by flow cytometry; format: functional; parameters: scale not given: the % may be the effect or the level left; procedure, shortened: as §7
CCRF-CEM [23] = test: Inhibition of DNA synthesis in human CCRF-CEM assessed as assessed as BrdU incorporation after 24 by flow cytometry; format: functional
A549 = test: Cytostatic activity against human A549 cells after 5 days by SRB assay; format: functional; details: A549, 120 h; procedure, shortened: as §1
DU-145 [24] = test: Cytostatic activity against human DU145 cells after 5 days by SRB assay; format: functional; details: DU-145, 120 h; procedure, shortened: as §1
HCT-116 = test: Cytostatic activity against human HCT116 cells after 5 days by SRB assay; format: functional; details: HCT-116, 120 h; procedure, shortened: as §1
DU-145 [25] = test: Cellular uptake ion human DU145 cells assessed as triphosphate level measured per million cells after 6 hrs
DU-145 [26] = test: Cellular uptake ion human DU145 cells assessed as triphosphate level measured per million cells after 24 hrs

Row | GI50 (A549) | GI50 (DU-145 [24]) | GI50 (HCT-116) | SMILES | GI50 [1] | IC50 (HL-60) | IC50 (CCRF-CEM [2]) | IC50 [3] | Activity (DU-145 [5]) | Activity (DU-145 [6]) | Activity (DU-145 [7]) | Activity (DU-145 [8]) | triphosphate (NTP) level (DU-145 [25]) | triphosphate (NTP) level (DU-145 [26]) | other results
1 | 88 nM | 7 nM | 78 nM | OC[C@H]1O[C@@H](n2ccc3c(-c4ccco4)ncnc32)[C@H](O)[C@@H]1O | 49 nM | 0.81 µM | 310 nM | 770 nM | 950 pmol | 4124 pmol | 207 pmol | 6842 pmol | 88.4 pmol | 109 pmol | GI50 (NCI-H23): 130 nM; GI50 (PC-3): 14 nM; GI50 (HCT-15): 20 nM; inhibition (INH) (CCRF-CEM [4]): 4.7%; GI50 (BT-549): 12 nM; Activity (CCRF-CEM [9]): 16.5%; Activity (CCRF-CEM [10]): 60.2%; Activity (CCRF-CEM [11]): 44.9%; Activity (CCRF-CEM [12]): 46.7%; Activity (CCRF-CEM [13]): 42.2%; Activity (CCRF-CEM [14]): 44.6%; Activity (CCRF-CEM [15]): 12.9%; Activity (CCRF-CEM [16]): 6.8%; Activity (CCRF-CEM [17]): 1.21%; Activity (CCRF-CEM [18]): 0.48%; Activity (CCRF-CEM [19]): 28.7%; Activity (CCRF-CEM [20]): 4.7%; Activity (CCRF-CEM [21]): 54.3%; Activity (CCRF-CEM [22]): 31.3%; inhibition (INH) (CCRF-CEM [23]): 31.33%
2 | > 10000 nM | > 10000 nM | > 10000 nM | OC[C@H]1O[C@@H](n2cc(Cl)c3c(-c4ccco4)ncnc32)[C@H](O)[C@@H]1O | > 10000 nM | 21.6 µM | 3800 nM | > 40000 nM | 20.1 pmol | 164 pmol | 45 pmol | 332 pmol | 19.2 pmol | 21.2 pmol | 

Source: ChEMBL document CHEMBL1156780, “6-(Het)aryl-7-deazapurine ribonucleosides as novel potent cytostatic agents” (J Med Chem, 2010)
